The list is not random: actives were taken first. Their share in the collection is about 5.7%.
Calb FLC = C. albicans growth inhibition with fluconazole, primary screen, CaCi-2 strain, Alamar Blue fluorescence; C. albicans CaCi-2 (fluconazole-resistant clinical isolate) + fluconazole, 48 h; growth inhibition, % (concentration not given with the values); AID 1979, 2009; 300,000 tested, 0.57% active;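 active = growth inhibition above about 58% in most replicates, limit read from the data, passing the limit was not always enough; inconclusive = exactly half the replicates above a set limit; inactive = most replicates below a set limit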;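 also: all wells also contain fluconazole at 8 µg/ml as a sub-toxic cotreatment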
CSC inhib = cancer stem cell viability inhibitors, primary screen, luminescence; AID 2717, 2010; cancer stem cell-like cells viability; inhibition, % at 7.5 µM; 300,000 tested, 1.1% active; in the data active = inhibition above about 75%; inconclusive = no clear call, values can overlap the other calls; tested in HMLE shEcad cells
SKKanGAS inh = S. pyogenes SKKanGAS growth inhibitors in kanamycin, primary screen, streptokinase expression inhibitor project, SKKanGAS strain, BacTiter-Glo luminescence. inhibition, % at 7.5 µM. 300,000 tested, 1.3% active. 6 h;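 active = mean replicate score, as percent of positive control median, at least 50; inconclusive = mean below 50 but one replicate at or above 50; inactive = mean and every replicate below 50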;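 also: strain carries kanamycin resistance gene driven by streptokinase promoter and grows in 40 µg/ml kanamycin; loss of luminescence reflects streptokinase promoter inhibition or plain growth inhibition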
Mdm2-MdmX inh = inhibitors of human Mdm2-MdmX association, primary screen, cell-based, luminescence, split luciferase, SaOS-2, uHTS. AID 485346, 2010. inhibition, % at 8 µM. Protein Mdm4 (Homo sapiens) + E3 ubiquitin-protein ligase Mdm2 (Homo sapiens), …. SaOS-2 split-luciferase Mdm2/MdmX complementation. 330,000 tested, 3% active;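 active = inhibition of at least 50% at 8 µM in the primary screen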
Target sequence (O15151 whole entry, looked up): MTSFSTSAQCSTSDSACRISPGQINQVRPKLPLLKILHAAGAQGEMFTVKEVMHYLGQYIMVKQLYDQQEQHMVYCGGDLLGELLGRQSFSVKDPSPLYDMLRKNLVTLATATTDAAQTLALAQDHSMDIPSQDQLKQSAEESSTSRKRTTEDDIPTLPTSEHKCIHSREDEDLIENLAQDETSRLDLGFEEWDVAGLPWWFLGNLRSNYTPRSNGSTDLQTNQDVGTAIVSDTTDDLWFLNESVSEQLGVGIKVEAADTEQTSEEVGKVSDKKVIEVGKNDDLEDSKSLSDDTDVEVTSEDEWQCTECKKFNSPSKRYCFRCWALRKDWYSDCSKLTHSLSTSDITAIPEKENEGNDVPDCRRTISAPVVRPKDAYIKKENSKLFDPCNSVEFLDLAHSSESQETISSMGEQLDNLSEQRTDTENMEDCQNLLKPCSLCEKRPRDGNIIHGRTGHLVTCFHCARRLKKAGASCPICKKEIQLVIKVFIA
Target sequence (Q00987 whole entry, looked up): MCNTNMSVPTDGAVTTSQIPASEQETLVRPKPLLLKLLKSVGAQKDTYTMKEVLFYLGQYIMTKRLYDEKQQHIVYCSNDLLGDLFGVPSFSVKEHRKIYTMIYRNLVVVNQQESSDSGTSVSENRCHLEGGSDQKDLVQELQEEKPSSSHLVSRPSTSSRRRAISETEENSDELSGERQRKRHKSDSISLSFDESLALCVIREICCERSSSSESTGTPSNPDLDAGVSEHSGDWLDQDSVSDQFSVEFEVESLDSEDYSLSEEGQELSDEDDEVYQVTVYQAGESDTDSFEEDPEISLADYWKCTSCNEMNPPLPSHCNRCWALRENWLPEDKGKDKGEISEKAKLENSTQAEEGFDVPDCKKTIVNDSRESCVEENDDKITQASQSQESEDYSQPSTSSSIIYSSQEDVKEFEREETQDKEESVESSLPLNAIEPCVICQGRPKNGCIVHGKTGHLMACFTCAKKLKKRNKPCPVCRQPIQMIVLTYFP
Beta cell apopt = inhibitors of cytokine-induced beta cell apoptosis, primary screen, luminescence | INS-1E cytokine-induced death, ATP luminescence, 48 h; percent of positive-control rescue, neutral wells zero | protection from apoptosis, % (no concentration beside the values) | 300,000 tested, 0.8% active;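 active = Every replicate reaches about 75%, or at least half do and their mean reaches it too, limit read from the data; inconclusive = At least half of replicates reach the limit but their mean does not; inactive = Under half of replicates reach the limit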;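 also: higher means more ATP so stronger rescue from cytokine killing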
T cruzi repl = inhibitors of intracellular T. cruzi growth, primary screen, luminescence, NIH3T3 host cells; T. cruzi beta-gal in NIH3T3, 90 h; inhibition, % (concentration not given with the values); 300,000 tested, 1.4% active; AID 1885, 2009;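 active = mean inhibition across valid replicates above about 55%, limit read from the data; inconclusive = mean below that limit but half or more replicates reach it; inactive = mean below it, under half of replicates reach it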;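 also: signal also drops with host cell toxicity which is not excluded here; higher percent means less beta-gal luminescence so fewer parasites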
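System – NIH/3T3 host cells with β-galactosidase reporter T. cruzi · Doses – single 50 nL compound addition per well in DMSO · Reagent – 5000 T. cruzi trypomastigotes/well · Medium – Low-serum DMEM with 2% FBS · Timing – ≥90 h infection period, 3 h prior cell attachment · Evaluation – parasite load inhibition, % · Technique – GalScreen luminescence, 60 min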
Hits are given with their value; i = inactive; ? = inconclusive; nt = no result shown.

SMILES	Calb FLC	CSC inhib	SKKanGAS inh	Mdm2-MdmX inh	Beta cell apopt	T cruzi repl
O=C(COCC(=O)Nc1cccc(C(F)(F)F)c1)Nc1cccc(C(F)(F)F)c1	i	77	i	i	i	i
CC(=O)Nc1ccc(C(=O)COC(=O)c2cc(C)oc2C)c(F)c1	nt	i	nt	i	i	nt
O=C(NNC(=S)Nc1cccc(C(F)(F)F)c1)c1ccc(Cl)cc1Cl	i	i	67	i	i	i
Cc1ccc(Cn2c(=N)n(CC(=O)c3ccccc3)c3ccccc32)cc1	i	i	i	i	98	i
CN1/C(=C\C=C2/SC(=S)NC2=O)C(C)(C)c2ccccc21	i	i	i	i	99.1	75.3
CCCc1ccc(-c2cc(C(=O)N/N=C/c3ccc([N+](=O)[O-])o3)c3ccccc3n2)cc1	i	i	96	i	i	61
COc1ccc(C(=O)Nc2ccc(S(=O)(=O)N3CCCC3)cc2)c(OC)c1	i	i	i	i	i	77
O=C(Nc1ccccc1)[C@@H]1CC=C[C@@H]2CCN(C3CCCCC3)C(=O)[C@@H]21	i	i	i	i	i	i
Cc1cc(NS(=O)(=O)c2c(C)c(C)cc(C)c2C)no1	i	i	i	i	i	i
Cc1sc2ncnc(NCCc3ccc(S(N)(=O)=O)cc3)c2c1C	?	i	i	i	93	i
C=CC[C@H](CC(=O)N(CCO)Cc1ccccc1)C(=O)NCCOC(=O)[C@@H](CC=C)Cc1ccc(F)cc1	nt	nt	nt	i	i	nt
CCOC(=O)c1c(C)oc2cc(Cl)c(O)c(CN(C)C)c12	i	i	i	i	i	i
Cc1cc(C)c(C#N)c(SCc2nnc(-c3ccccc3[N+](=O)[O-])o2)n1	i	nt	i	i	i	68.8
CCN(CC)CCOC(=O)c1ccc(NC(=O)c2ccc(Cl)c(S(=O)(=O)N3CCCCCC3)c2)cc1	i	77	i	i	i	i
CC(C)c1nc(N2CCCC2)c(C#N)c2c1CCCC2	i	i	93	i	i	i
Cc1noc(C)c1NC(=O)Nc1ccc2c(c1)CC(=O)N([C@@H](C)CO)C[C@@H](C)[C@@H](CN(C)C(=O)Nc1cccc3ccccc13)O2	nt	i	nt	i	i	nt
COc1ccc(S(=O)(=O)N2CCN(C(=O)COc3ccc(C)c(C)c3)CC2)cc1OC	i	i	i	i	i	i
CC1=C(CC(=O)O)c2cc(F)ccc2/C1=C/c1ccc(S(C)=O)cc1 (configuration not stated)	i	i	i	i	i	i
CN(C)CCCNc1ccc(-c2nn(C)c(=O)c3ccccc23)cc1[N+](=O)[O-]	i	i	i	i	i	67.6
CC1CCCCC1NC(=O)CN1c2cccc3cccc(c23)S1(=O)=O (configuration not stated)	nt	nt	nt	i	i	nt
Cc1cc(N)n2nc(C)c(-c3ccc(Cl)cc3)c2n1	i	nt	i	i	i	i
O=C1CC(=O)NC(SCC(=O)Nc2ccccc2[N+](=O)[O-])=N1	i	i	i	i	i	i
C=CCOC(=O)C1=C(C)NC(SCC)=C(C#N)C1c1ccc(Cl)cc1 (configuration not stated)	i	i	76.2	i	i	i
COc1cnc(-c2ccccc2)nc1Oc1ccc(C(C)(C)C)cc1	i	i	93	i	nt	i
C/C(=N\NC(=O)c1cc(Br)ccc1O)c1cccc(NC(=O)c2ccccc2F)c1	i	i	63	i	i	i
SMILES	Calb FLC	CSC inhib	SKKanGAS inh	Mdm2-MdmX inh	Beta cell apopt	T cruzi repl
CCCCC1CCC(C(=O)N(CCOC)c2c(N)n(CC(C)C)c(=O)[nH]c2=O)CC1 (configuration not stated)	nt	i	nt	i	i	nt
CC(=O)OCC1=C(C(=O)O)N2C(=O)C(NC(=O)C(C)Cn3cc(Cl)cn3)C2SC1 (configuration not stated)	i	i	115	i	i	i
CC(=O)Nc1ccc(S(=O)(=O)Nc2nc3ccc(C)cc3s2)cc1	i	i	i	i	i	i
COc1ccc(C2N(c3ccc4c(c3)OCCO4)C(=O)C2(F)F)cc1OC (configuration not stated)	i	i	i	i	i	i
COc1ccc(S(=O)(=O)NCC(c2cccnc2)N2CCN(Cc3ccccc3)CC2)cc1 (configuration not stated)	i	i	i	i	i	54.6
O=C(CSc1ccccn1)N/N=C/c1cc([N+](=O)[O-])ccc1O	i	i	115	i	i	i
Cc1ccc2nc(-c3ccncc3)c(NC3CCCCC3)n2c1	i	i	i	i	i	60
COc1cccc(-c2sc3ccc(OC)cc3c2C#CCC(C)O)c1 (configuration not stated)	nt	113	nt	i	i	nt
CCCCn1c(NCc2ccccc2O)nc2ccccc21	i	i	i	i	i	i
CCOC(=O)C1CCCN(S(=O)(=O)c2ccc(S(=O)(=O)N(CC)CC)cc2)C1 (configuration not stated)	i	nt	i	i	110	i
Cc1[nH]nc2c1C(c1cccs1)C1=C(CC(C)(C)CC1=O)N2 (configuration not stated)	i	i	i	i	i	i
Nc1n[nH]c(N)c1N=Nc1ccc2c(c1)OCO2	i	i	i	i	i	74
Cc1ccc(OCC(=O)Oc2ccc(C)c(C)c2)cc1	i	i	i	i	i	i
CN(C)CCNC(=O)c1sc2nc(-c3ccccc3)cc(C(F)(F)F)c2c1N	i	78	i	i	i	i
Cn1c(SCC(=O)N2CCCC2=O)nc2ccccc2c1=O	nt	nt	nt	i	i	nt
Cc1noc(C)c1CSc1nc2sc(C)c(C)c2c(=O)n1-c1ccccc1	i	i	?	i	i	60
COc1ccccc1N1CCN(C(=O)c2ccc3[nH]c4c(c3c2)CC(C)CC4)CC1 (configuration not stated)	i	i	i	i	i	57
NC(=O)N(N)c1nc(N2CCCC2)nc(N2CCCC2)n1	nt	i	nt	i	i	nt
CC1CCCCN1c1nc(-c2ccncc2)nc2ccccc12 (configuration not stated)	i	nt	i	i	i	60
CNCCCCOc1ccc(C(C)(C)C)cc1Cl	i	i	i	i	i	59
O=C(NC(=S)N(Cc1ccccc1)Cc1ccccc1)c1ccccc1F	i	i	94	i	i	i
COc1cc2cc(Oc3ccc4ccc(=O)oc4c3)c(=O)oc2cc1O	i	i	59	i	i	i
CC1Cc2ccccc2C(CCc2ccccc2)=N1 (configuration not stated)	i	i	i	i	i	i

Source: PubChem (several laboratories)
